ChEMBL document CHEMBL4622985, “Design, Synthesis, and Pharmacological Characterization of Heterobivalent Ligands for the Putative 5-HT2A/mGlu2 Receptor Complex” (J Med Chem, 2020)

target: T1, 5-hydroxytryptamine receptor 2A/Metabotropic glutamate receptor 2 (Homo sapiens, UniProt P28223+Q14416); test: Displacement of [3H]-ketanserin from human 5HT2A/mGlu2 receptor expressed in HEK293 cell membranes incubated for 2 hrs by scintillation counting method; details: read-out: Ki
Summary of the method: (§1)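 Membranes from stable HEK293 lines were homogenized and centrifuged twice at 50.000g, 4 °C, then resuspended in 50 mM Tris-HCl, 10 mM MgCl2, 0.1 mM EDTA, pH 7.4. Competition used fixed [3H]ketanserin ~1.5 nM (1.3−1.8 nM) against varied test compound, with bound/free kept <10%. Incubation ran 2 h at rt with shaking, followed by GF/C filtration. Ki was obtained by Cheng−Prusoff using saturation KD. Three independent experiments, each in duplicate.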

T1 sequence (P28223 whole entry): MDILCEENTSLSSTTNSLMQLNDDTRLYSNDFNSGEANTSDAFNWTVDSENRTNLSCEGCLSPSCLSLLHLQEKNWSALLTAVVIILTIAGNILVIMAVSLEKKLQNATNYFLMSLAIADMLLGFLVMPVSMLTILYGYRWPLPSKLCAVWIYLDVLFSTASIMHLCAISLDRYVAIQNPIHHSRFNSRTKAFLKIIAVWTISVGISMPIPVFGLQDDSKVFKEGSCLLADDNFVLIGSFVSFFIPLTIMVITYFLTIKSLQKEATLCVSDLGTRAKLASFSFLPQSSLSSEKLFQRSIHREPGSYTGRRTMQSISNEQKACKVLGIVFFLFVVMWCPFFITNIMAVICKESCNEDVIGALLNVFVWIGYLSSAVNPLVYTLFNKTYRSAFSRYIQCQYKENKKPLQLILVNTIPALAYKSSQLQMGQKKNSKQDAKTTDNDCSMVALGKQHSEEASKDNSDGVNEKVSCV
T1 sequence (Q14416 whole entry): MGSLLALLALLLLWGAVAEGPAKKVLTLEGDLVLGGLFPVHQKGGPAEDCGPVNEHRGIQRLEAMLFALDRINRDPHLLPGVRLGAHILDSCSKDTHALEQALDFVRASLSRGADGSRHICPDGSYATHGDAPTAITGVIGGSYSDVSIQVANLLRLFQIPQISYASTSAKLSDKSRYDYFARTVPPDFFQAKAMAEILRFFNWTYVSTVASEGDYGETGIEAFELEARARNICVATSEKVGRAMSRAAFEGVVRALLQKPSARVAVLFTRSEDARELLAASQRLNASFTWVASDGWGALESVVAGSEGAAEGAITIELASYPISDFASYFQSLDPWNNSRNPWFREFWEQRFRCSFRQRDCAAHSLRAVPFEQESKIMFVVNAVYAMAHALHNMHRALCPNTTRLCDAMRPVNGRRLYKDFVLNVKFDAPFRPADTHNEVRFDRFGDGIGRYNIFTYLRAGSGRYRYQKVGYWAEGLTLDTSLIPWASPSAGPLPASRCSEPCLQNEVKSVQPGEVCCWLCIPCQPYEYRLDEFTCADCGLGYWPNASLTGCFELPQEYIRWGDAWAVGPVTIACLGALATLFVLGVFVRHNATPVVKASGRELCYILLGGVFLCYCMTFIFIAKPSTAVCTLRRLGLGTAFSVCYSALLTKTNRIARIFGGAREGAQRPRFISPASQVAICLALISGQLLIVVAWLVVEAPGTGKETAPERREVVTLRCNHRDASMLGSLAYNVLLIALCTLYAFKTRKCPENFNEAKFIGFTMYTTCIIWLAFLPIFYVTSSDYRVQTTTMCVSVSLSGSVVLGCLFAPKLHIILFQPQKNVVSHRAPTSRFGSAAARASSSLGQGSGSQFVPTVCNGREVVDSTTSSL

**Q.** `COc1c(OCCOCCOCCOCCOCCOCCOCCOCCOc2ccc(C3CCN(c4ccn5c(CC6CC6)nnc5c4Cl)CC3)cc2)cccc1C(=O)C1CCN(CCc2ccc(F)cc2)CC1` was tested. Which Ki did it give?
**A.** The Ki was 120 nM.

**Q.** For `COCCOc1cccc(C(=O)C2CCN(CCc3ccc(F)cc3)CC2)c1OC`, which Ki is on record?
**A.** Its Ki is 6.5 nM.

target: T1, 5-hydroxytryptamine receptor 2A/Metabotropic glutamate receptor 2; test: Agonist activity at human 5HT2A/mGlu2 receptor expressed in HEK293 cells co-expressing Gqo5 assessed as increase in intracellular Ca2+ mobilization incubated for 1 hr by Fluo-4 dye based fluorescence assay; type: functional, cell-based; details: read-out: EC50

**Q.** How did the EC50 turn out when `COc1c(OCCOCCOCCOCCOCCOCCOCCOCCOc2ccc(C3CCN(c4ccn5c(CC6CC6)nnc5c4Cl)CC3)cc2)cccc1C(=O)C1CCN(CCc2ccc(F)cc2)CC1` was run?
**A.** Its EC50 is 10000 to 50000 nM.

**Q.** For `COCCOc1cccc(C(=O)C2CCN(CCc3ccc(F)cc3)CC2)c1OC`, which EC50 is on record?
**A.** The EC50 was > 50000 nM.

same assay, conditions: read-out: pEC50 (converted)

**Q.** Which EC50 does the source give for `COCCOc1cccc(C(=O)C2CCN(CCc3ccc(F)cc3)CC2)c1OC` here?
**A.** The EC50 was > 50100 nM.

target: T1, 5-hydroxytryptamine receptor 2A/Metabotropic glutamate receptor 2; test: Antagonist activity at human 5HT2A/mGlu2 receptor expressed in HEK293 cells co-expressing Gqo5 assessed as inhibition of 5HT-induced intracellular Ca2+ mobilization incubated for 1 hr by Fluo-4 dye based fluorescence assay 5HT2A_HUMAN/GRM2_HUMAN P28223/Q14416; type: functional, cell-based; details: not given

**Q.** Which IC50 does the source give for `COc1c(OCCOCCOCCOCCOCCOCCOCCOCCOc2ccc(C3CCN(c4ccn5c(CC6CC6)nnc5c4Cl)CC3)cc2)cccc1C(=O)C1CCN(CCc2ccc(F)cc2)CC1` here?
**A.** The IC50 was 470 nM.

**Q.** For `COCCOc1cccc(C(=O)C2CCN(CCc3ccc(F)cc3)CC2)c1OC`, which IC50 is on record?
**A.** The IC50 was 23 nM.

target: T2, 5-hydroxytryptamine receptor 2A (Homo sapiens, UniProt P28223); test: Antagonist activity at human 5HT2A receptor expressed in HEK293 cells assessed as inhibition of 5HT-induced intracellular Ca2+ mobilization incubated for 1 hr by Fluo-4 dye based fluorescence assay; type: functional, cell-based; details: read-out: IC50
T2 sequence (P28223 whole entry): as the sequence (P28223 whole entry) above

**Q.** Which IC50 does the source give for `COc1c(OCCOCCOCCOCCOCCOCCOCCOCCOc2ccc(C3CCN(c4ccn5c(CC6CC6)nnc5c4Cl)CC3)cc2)cccc1C(=O)C1CCN(CCc2ccc(F)cc2)CC1` here?
**A.** The IC50 was 410 nM.

**Q.** For `COCCOc1cccc(C(=O)C2CCN(CCc3ccc(F)cc3)CC2)c1OC`, which IC50 is on record?
**A.** Its IC50 is 9.3 nM.

target: T1, 5-hydroxytryptamine receptor 2A/Metabotropic glutamate receptor 2; test: Antagonist activity at human 5HT2A/mGlu2 receptor expressed in HEK293 cells assessed as inhibition of 5HT-induced intracellular Ca2+ mobilization incubated for 1 hr by Fluo-4 dye based fluorescence assay 5HT2A_HUMAN/GRM2_HUMAN P28223/Q14416; type: functional, cell-based; details: read-out: IC50

**Q.** With `COc1c(OCCOCCOCCOCCOCCOCCOCCOCCOc2ccc(C3CCN(c4ccn5c(CC6CC6)nnc5c4Cl)CC3)cc2)cccc1C(=O)C1CCN(CCc2ccc(F)cc2)CC1` as the molecule, how does the IC50 read?
**A.** The IC50 was 270 nM.

**Q.** Which IC50 does the source give for `COCCOc1cccc(C(=O)C2CCN(CCc3ccc(F)cc3)CC2)c1OC` here?
**A.** The IC50 was 16 nM.

target: T2, 5-hydroxytryptamine receptor 2A; test: Displacement of [3H]-ketanserin from human HT2A receptor expressed in HEK293 cell membranes incubated for 2 hrs by scintillation counting method; details: read-out: Ki; summary of the method: as §1

**Q.** For `COc1c(OCCOCCOCCOCCOCCOCCOCCOCCOc2ccc(C3CCN(c4ccn5c(CC6CC6)nnc5c4Cl)CC3)cc2)cccc1C(=O)C1CCN(CCc2ccc(F)cc2)CC1`, which Ki is on record?
**A.** The Ki was 110 nM.

**Q.** Which Ki does the source give for `COCCOc1cccc(C(=O)C2CCN(CCc3ccc(F)cc3)CC2)c1OC` here?
**A.** The Ki was 3 nM.

same assay, conditions: read-out: pKi (converted)

**Q.** For `COc1c(OCCOCCOCCOCCOCCOCCOCCOCCOc2ccc(C3CCN(c4ccn5c(CC6CC6)nnc5c4Cl)CC3)cc2)cccc1C(=O)C1CCN(CCc2ccc(F)cc2)CC1`, which Ki is on record?
**A.** The Ki was 120 nM.

target: T3, Metabotropic glutamate receptor 2 (Homo sapiens, UniProt Q14416); test: Positive modulator activity at human mGlu2 receptor expressed in HEK293 cells co-expressing Gqo5 assessed as increase in intracellular Ca2+ mobilization incubated for 1 hr in presence of EC20 glutamate by Fluo-4 dye based fluorescence assay; type: functional, cell-based; details: read-out: EC50
T3 sequence (Q14416 whole entry): as the sequence (Q14416 whole entry) above

**Q.** `COc1c(OCCOCCOCCOCCOCCOCCOCCOCCOc2ccc(C3CCN(c4ccn5c(CC6CC6)nnc5c4Cl)CC3)cc2)cccc1C(=O)C1CCN(CCc2ccc(F)cc2)CC1` was tested. Which EC50 did it give?
**A.** The EC50 was 510 nM.

**Q.** With `COCCOc1cccc(C(=O)C2CCN(CCc3ccc(F)cc3)CC2)c1OC` as the molecule, how does the EC50 read?
**A.** The EC50 was > 50000 nM.

same assay, conditions: read-out: pEC50 (converted)

**Q.** Which EC50 does the source give for `COCCOc1cccc(C(=O)C2CCN(CCc3ccc(F)cc3)CC2)c1OC` here?
**A.** The EC50 was > 50100 nM.

target: T1, 5-hydroxytryptamine receptor 2A/Metabotropic glutamate receptor 2; test: Antagonist activity at human 5HT2A/mGlu2 receptor expressed in HEK293 cells co-expressing Gqo5 assessed as inhibition of glutamate-induced intracellular Ca2+ mobilization incubated for 1 hr by Fluo-4 dye based fluorescence assay 5HT2A_HUMAN/GRM2_HUMAN P28223/Q14416; type: functional, cell-based; details: not given

**Q.** How did the IC50 turn out when `COc1c(OCCOCCOCCOCCOCCOCCOCCOCCOc2ccc(C3CCN(c4ccn5c(CC6CC6)nnc5c4Cl)CC3)cc2)cccc1C(=O)C1CCN(CCc2ccc(F)cc2)CC1` was run?
**A.** The IC50 was 660 nM.

**Q.** Which IC50 does the source give for `COCCOc1cccc(C(=O)C2CCN(CCc3ccc(F)cc3)CC2)c1OC` here?
**A.** The IC50 was 29 nM.

target: T1, 5-hydroxytryptamine receptor 2A/Metabotropic glutamate receptor 2; test: Displacement of [3H]-ketanserin from human 5HT2A/mGlu2 receptor expressed in HEK293 cell co-expressing Gqo5 membranes incubated for 2 hrs by scintillation counting method; type: cell-based; details: read-out: Ki; summary of the method: as §1

**Q.** For `COc1c(OCCOCCOCCOCCOCCOCCOCCOCCOc2ccc(C3CCN(c4ccn5c(CC6CC6)nnc5c4Cl)CC3)cc2)cccc1C(=O)C1CCN(CCc2ccc(F)cc2)CC1`, which Ki is on record?
**A.** The Ki was 160 nM.

**Q.** `COCCOc1cccc(C(=O)C2CCN(CCc3ccc(F)cc3)CC2)c1OC` was tested. Which Ki did it give?
**A.** Its Ki is 13 nM.

same assay, conditions: read-out: pKi (converted)

**Q.** For `COc1c(OCCOCCOCCOCCOCCOCCOCCOCCOc2ccc(C3CCN(c4ccn5c(CC6CC6)nnc5c4Cl)CC3)cc2)cccc1C(=O)C1CCN(CCc2ccc(F)cc2)CC1`, which Ki is on record?
**A.** The Ki was 132 nM.

target: T3, Metabotropic glutamate receptor 2; test: Agonist activity at human mGlu2 receptor expressed in HEK293 cells co-expressing Gqo5 assessed as increase in intracellular Ca2+ mobilization incubated for 1 hr by Fluo-4 dye based fluorescence assay; type: functional, cell-based; details: read-out: EC50

**Q.** How did the EC50 turn out when `COc1c(OCCOCCOCCOCCOCCOCCOCCOCCOc2ccc(C3CCN(c4ccn5c(CC6CC6)nnc5c4Cl)CC3)cc2)cccc1C(=O)C1CCN(CCc2ccc(F)cc2)CC1` was run?
**A.** The EC50 was 1600 nM.

**Q.** How did the EC50 turn out when `COCCOc1cccc(C(=O)C2CCN(CCc3ccc(F)cc3)CC2)c1OC` was run?
**A.** Its EC50 is > 50000 nM.

same assay, conditions: read-out: pEC50 (converted)

**Q.** With `COCCOc1cccc(C(=O)C2CCN(CCc3ccc(F)cc3)CC2)c1OC` as the molecule, how does the EC50 read?
**A.** The EC50 was > 50100 nM.
